Compound activity from PubChem BioAssay.
T cruzi repl: T. cruzi replication inhibition | T. cruzi beta-gal in NIH3T3, luminescence, 90 h | inhibition, % (test concentration not listed) | 1.4% of 300,000 active;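 active = mean inhibition across valid replicates above about 55%, limit read from the data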;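 note: signal also drops with host cell toxicity which is not excluded here; 0% = plate median of DMSO wells and 100% = zero luminescence signal; higher percent means less beta-gal luminescence so fewer parasites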
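compound dosing = single 50 nL compound addition per well in DMSO | material = NIH/3T3 host cells with β-galactosidase reporter T. cruzi | input = 5,000 host fibroblasts per well | timing = ≥90 h infection period, 3 h prior cell attachment | read-out basis = percent inhibition of parasite-derived β-gal signal | detection = GalScreen β-gal luminescence, detergent lysis, 60 min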
CHT inh: inhibitors of human choline transporter CHT; B-score at 10 µM; CHT-expressing cells, membrane potential dye, choline response; hits give low values; 0.86% of 310,000 active; Q9GZV3;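 active = B-score over 3 SD under the library average, and starting fluorescence ratio not unusually high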;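 note: choline stimulus applied at its EC90 after an EC20 pre-addition; B-score computed on integrated fluorescence ratio after choline addition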
PolyA inh: blocks polyadenylation in yeast reporter cells; S. cerevisiae SKY197-pL101 polyadenylation reporter, beta-gal luminescence; efflux-impaired pdr1/pdr3 knockout yeast; score 100 = 6 SD above DMSO; activity score, % at 12 µM; 0.02% of 300,000 active;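 active = lowest replicate activity score at least 50, where 100 means six control SD above control mean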;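 note: yeast exposed to compound for 9 h at 30 °C; higher score means more reporter readthrough which indicates perturbed polyadenylation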
CHT allo act: allosteric activators of human choline transporter CHT; Q9GZV3; CHT-expressing cells, membrane potential dye, choline EC20; hits give high values; LV-AA mutant CHT in HEK293 cells; B-score at 10 µM; 0.49% of 310,000 active;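 active = initial fluorescence not abnormally high and integrated response B-score, plate-corrected, over 3 SD above library mean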
* = called active by the depositor; i = inactive; · = no result given. Rows were chosen to be rich in hits. Some 2.6% of all compounds tested hit in one or more screens of this group.

SMILES | T cruzi repl | CHT inh | PolyA inh | CHT allo act
Cc1ccc(C)c(OCCCCn2ccnc2)c1 | 71* | i | -1 | i
Cc1cc(C)cc(N=c2c([N+](=O)[O-])nn(-c3ccc4c(c3)OCCO4)n2O)c1 | 58* | i | -2 | i
CCN1CCN(c2nc3c(c(=O)n(C)c(=O)n3C)n2CCSc2ncccn2)CC1 | -6 | -7.5* | 5 | i
O=C(Nc1ccc(F)cc1)NC1CCN(Cc2ccccc2)CC1 | 60* | i | 6 | i
CN(C)c1nc(NC(C)(C)C)nc(NC(C)(C)C)n1 | 59* | i | -21 | i
COC(=O)c1sccc1NC(=O)C1CCCCC1C(=O)O (stereo not given) | 4 | i | 2 | i
CCc1nn(CC(=O)NCCC2=CCCCC2)c(=O)c2cc3cc(F)ccc3n12 | 5 | i | -8 | i
CC(=O)Oc1ccccc1C(=O)OCCN=C1NS(=O)(=O)c2ccccc21 | -2 | i | -13 | i
CN(C)CCCN=Cc1c(O)n(Cc2ccc3c(c2)OCO3)c(=O)c2ccccc12 | 75* | i | 4 | i
O=C(O)c1ccccc1Nc1cccc(OCc2ccc3ccccc3n2)c1 | · | i | · | i
COc1ccccc1OCC(=O)/C=C1/N(C)c2ccccc2C1(C)C | 22 | i | -21 | i
CCOC(=O)N1CCN(C(=O)C(C)N(c2ccccc2)S(C)(=O)=O)CC1 (stereo not given) | 10 | i | 5 | i
CC(C)(C)c1ccc(C(=O)N/N=C/c2ccccn2)cc1 | 12 | i | 8 | i
Cc1ccc(-n2c(SCC(=O)c3c(N)n(C)c(=O)n(C)c3=O)nc3sc4c(c3c2=O)CCCC4)c(C)c1 | 68* | i | -3 | i
O=C(NCCc1ccccc1F)C1CCCN1S(=O)(=O)c1ccc2ccccc2c1 (stereo not given) | 75* | i | -16 | i
Cc1ccc(N=c2c([N+](=O)[O-])nn(-c3ccc4c(c3)OCCO4)n2O)c(Cl)c1 | 75* | i | -8 | i
O=c1c2ccccc2[nH]c(=S)n1CCCN1CCN(c2ccccc2F)CC1 | 26 | i | -11 | i
COc1cccc(CC2(CO)CCCN(Cc3cn(C)c4ccccc34)C2)c1 (stereo not given) | 65* | i | -9 | i
O=C(NCCCn1ccnc1)/C(=C/c1ccc(F)cc1)NC(=O)c1ccccc1 | 2 | i | -14 | i
COc1cccc(OC)c1C(=O)N1CCNCC1 | -9 | i | -6 | i
Cc1cc(=O)[nH]c2c1c(C)nn2-c1ccccc1 | 6 | i | -4 | i
Cc1ncoc1C(=O)NC1CCCc2c1cnn2-c1ccc(C(C)(C)C)cc1 (stereo not given) | 24 | · | -15 | ·
CC(=O)NCCn1c(SCc2ccccc2C)nc2ccccc2c1=O | 49 | i | 8 | i
Cc1c(Cl)cccc1NC(=O)c1nc(C)n(-c2cc(OC(C)C)c(Cl)cc2Cl)n1 | 56* | i | -9 | i
c1ccc(CCNc2nc(-c3ccccn3)nc3ccccc23)cc1 | 76* | i | -4 | i
SMILES | T cruzi repl | CHT inh | PolyA inh | CHT allo act
COc1ccccc1C(=O)N/N=C(\C)c1cccnc1 | 1 | i | -1 | i
Cc1ccc(NC2=C(N3CCCCC3)C(=O)c3ccccc3C2=O)cc1 | 66* | i | 23 | i
C=CCn1c(O)c(N=NC(=S)Nc2ccc(OC)c(Cl)c2)c2ccccc21 | 57* | i | 12 | i
CN(C1=C(N2CCCCC2)C(=O)c2ccccc2C1=O)c1ccccc1 | 40 | -5.8* | -22 | i
CCCCCC(=O)Nc1cccc(C2=NOC3(C2)C[C@H](C(N)=O)N(C(=O)CCCCC)C3)c1 (stereo not given in full) | 46 | i | -14 | i
COc1ccc(-c2ccc(C(C)=O)cc2)cc1[C@H]1[C@H]2C=CC[C@@H](C)[C@@H]2C(=O)N1Cc1ccccc1 | 60* | i | 5 | i
CCCSCCCNC(=O)c1ccc(C)c(NC(=O)C2=C(C)OCCS2)c1 | -3 | i | 10 | i
C#CCOCCOCCOCCNc1nc(N2CCN(C(=O)[C@H](CCCCN)n3cc(C(N)CO)nn3)CC2)nc(N2CCN(C(=O)[C@H](CCCCN)n3cc(C(N)COC(=O)C(F)(F)F)nn3)CC2)n1 (stereo not given in full) | -16 | i | 1 | 7.1*
COCCn1c(SCc2ccc(OC)c(F)c2)nc2ccccc2c1=O | 75* | i | 13 | i
CCOc1ccc(C(CC(=O)O)NC(=O)C2c3ccccc3Oc3ccccc32)cc1 (stereo not given) | 7 | i | -15 | i
CC(=O)N(C)c1cccc(-c2ccc3nnc(C)n3n2)c1 | -2 | i | -8 | i
